# In ChEMBL document CHEMBL4513216, “Probing the Open Global Health Chemical Diversity Library for Multistage-Active Starting Points for Next-Generation Antimalarials” (ACS Infect Dis, 2020):
# Assay: Toxicity liver stage against HepG2, at 10uM
# Format: cell-based
# Set-up: test concentration 10 uM, cell line HepG2-A16-CD81EGFP
# Settings: human, HepG2-A16-CD81EGFP cells; read-out: INHIBITION
# In short: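 Uninfected HepG2-A16-CD81EGFP cells, 3 × 10^3 per well, 1536-well, plated on prespotted compound at 10 μM final, parasite-free screening media added to match infected plates; puromycin 10 μM positive, DMSO 0.5% negative; run in parallel with 48 h PbLuc assay at 37 °C, 5% CO2; viability by CellTiter-Glo luminescence, normalized to controls.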
row,Compound,cytotoxicity at 10 µM [%]
1,CCn1cc(-c2cncn2CCc2ccc3c(c2)OCCO3)cn1,18.7
2,CCOC(C)c1noc(CN2CCCN(c3ccccn3)CC2)n1 (stereo not given),-4.05
3,COc1cccc(-c2ccc(CNC(=O)c3ccc(=O)n(C)c3)cc2)c1,22.3
4,c1cncc(O[C@H]2CC[C@H]3[C@H]2OCCN3C2CCC2)c1,-6.69
5,O=C(NCCn1ccnc1)N1CCN(Cc2ccco2)CC1,3.94
6,O=C(c1ccnnc1)N1CC[C@H]2[C@H]1CCN2S(=O)(=O)C1CC1,-143
7,O=C(CC1NC(N2CCc3ccccc32)=NC1=O)Nc1ccc(Cl)cc1 (stereo not given),1.54
8,O=C(NCc1ccccc1F)N1CCCCC1C1OCCO1 (stereo not given),2.01
9,Cc1ccccc1CC(=O)N(C)C1CCCC1,6.33
10,Oc1c(F)cc(CNc2cccc(-c3nnc[nH]3)c2)cc1F,-44.2
11,COc1ccc(CNc2nc(C3CC3)no2)cc1OC,4.44
12,Cc1ccc(N2CCC(NC(C)c3cccs3)CC2)nc1 (stereo not given),-9.64
13,Cc1ncoc1C(=O)N1C[C@H]2CCC[C@@]2(COCC2CCOCC2)C1,0.23
14,O=C(C1CCCO1)N1CCCn2c(nnc2Cn2ccnc2)C1 (stereo not given),15.7
15,O=C(Cc1ccc(F)cc1)NCCNS(=O)(=O)C1CCCC1,9.31
16,Clc1ccc(CN2CCOC[C@H](Oc3cccnc3)C2)cc1,6.12
17,CN(CC(N)=O)C(=O)c1cn(-c2ccc(Br)cc2)cn1,6.85
18,CN1CCCn2c(nc(CNS(=O)(=O)C3CC3)cc2=O)C1,5.92
19,O=C(CCN1CCNCC1)N1CCC2(CC1)c1ccccc1CC2O (stereo not given),-9.43
20,Cc1cc(C)c(CNC(=O)N(C)CC2CCCCO2)c(=O)[nH]1 (stereo not given),-8.93
21,CC(=O)N1Cc2nc(C(=O)NCCc3cccnc3)oc2C1,-81.8
22,COc1ccc(C(O)CNC(=O)NCc2csc(C)n2)cc1 (stereo not given),-6.12
23,Cc1cc(NCCc2c[nH]cn2)nc(-c2cccnc2)n1,2.49
24,COc1nccnc1N1CCC(C(=O)O)(n2ccc(C(C)(C)C)n2)CC1,-4.05
25,Cc1cc(C)n(CC2CCCN2C(=O)c2ccc3c(c2)nnn3C)n1 (stereo not given),-17.3
26,Cc1ccc(CCC(=O)N2CCCC(n3cncn3)C2)c(C)c1 (stereo not given),1.8
27,O=C(Nc1ccccc1)[C@H]1O[C@H](CCN2CCCCC2)CC[C@@H]1O,-1.36

row,Compound,cytotoxicity at 10 µM [%]
1,C=Cc1ccc(C(=O)N2CCCC(Nc3ccccc3)C2)cc1 (stereo not given),-9.01
2,Cc1cccc(CN2CC3C[C@]3(NC(=O)c3ccco3)C2)n1 (stereo not given in full),-142
3,CCn1ccnc1C1CCN(c2ncnc3ccsc23)CC1,5.31
4,CCCc1noc(C2CCN(C(=O)CCn3nc(C)cc3C)CC2)n1,7.47
5,CN(CCc1cn[nH]c1)Cc1nc(Cc2cccc(C(F)(F)F)c2)no1,0.361
6,COc1ccccc1NCC(=O)Nc1cnn(Cc2ccccn2)c1,-0.53
7,COc1cc(OC)cc(N2CCC(NCc3cc[nH]n3)C2)c1 (stereo not given),2.55
8,CN(C)C(=O)N[C@@H]1CN(C2CCOCC2)[C@@H]2CCCO[C@@H]21,-4.08
9,Cc1cc(C)c(CNC(=O)NCC2Cc3ccccc32)c(=O)[nH]1 (stereo not given),-3.78
10,COC(=O)COc1nc(CC(C)C)c2c(c1C#N)CCCC2,21.5
11,Cc1cnn(CCNCC(=O)Nc2ccc(Cl)cn2)c1,1.93
12,COCCN1CCc2ncc(CNc3cc(N(C)C)ncn3)n2CC1,-1.95
13,COC(=O)CNC(=O)c1cn(-c2ccccn2)c(=O)c2ccccc12,0.0537
14,Cc1cc(CNc2ccc(-c3nc(C4CC4)no3)cn2)no1,2.55
15,CC(CNC(=O)c1cc(C2CC2)nc2c1cnn2C)Cn1cccn1 (stereo not given),3.49
16,CN1Cc2ccccc2N(CC(O)C(F)(F)F)CCC1=O (stereo not given),0.905
17,COCC1CC2(CCN(C(=O)c3cccc(C)c3)CC2)CO1 (stereo not given),-5.15
18,COc1ccsc1C(=O)N1CCCC(n2cncn2)C1 (stereo not given),4.6
19,CCc1c(C)sc(NC(=O)CN2CCOCC2)c1C(=O)OC,19.3
20,Fc1cnc(N2CCO[C@H]3CN(CC4CCOC4)C[C@H]32)nc1 (stereo not given in full),12.3
21,CC1(C)O[C@@](C)([C@H]2CC3(CCN(c4cnccn4)CC3)CO2)CC[C@@H]1O,5.53
22,CNc1cccc(C2CCCN(C(=O)Cc3ccccc3)C2)n1 (stereo not given),-6.5
23,COc1ccccc1CC(NC(=O)N1CCOCC1)C(C)C (stereo not given),4.29
24,Cc1cc(C)n(C2CN(CC(=O)N(C)Cc3ccc(C)o3)C2)n1,-6.24
25,c1cnc2c(c1)cc(C1CCOCC1)n2CCN1CCOCC1,0.487
26,Cc1cc(C(=O)N2CCC3(CCN3Cc3ccc(F)cc3)C2)no1 (stereo not given),4.29
27,CS(=O)(=O)N1CCC(NC(=O)COc2ccccc2Cl)CC1,-1.99

row,Compound,cytotoxicity at 10 µM [%]
1,CN(CCc1ccncc1)C(=O)C1CSCN1C(=O)C1CCCC1 (stereo not given),-7.39
2,O=C(C1CCCC1)N1C[C@@H]2CCN(c3cnccn3)C[C@@H]2C1,3.44
3,Cc1nnc(NC(=O)NCc2ccc(N3CCNC(=O)C3)cc2)s1,-1.26
4,O=c1[nH]c(-c2ccc(F)cc2)nc2c1CCNC2,-2.47
5,COc1ccc(CN2C[C@@H](F)[C@@H](OCc3nc4ccccc4[nH]3)C2)cn1,-2.59
6,O=C(Nc1nc2c(s1)CNCC2)NC1CCCC1,-2.37
7,O=C(Cn1ccc2ccccc21)N1CCC(Oc2ncccc2Br)CC1,4.51
8,N[C@H]1CN(S(=O)(=O)N2CCCC2)C[C@@H]1c1ccccc1,6.86
9,Cc1cc(C(=O)Nc2ccc3c(c2)N(C)CCN(C)C3)on1,7.34
10,CN(C)S(=O)(=O)N1CC[C@]2(O)CCN(c3nccs3)C[C@@H]2C1,-13
11,OCC1CCC2(CC1)CN(Cc1ccccn1)Cc1ccccc1O2 (stereo not given),5.35
12,CO[C@@H]1CCN(Cc2cnn(C)c2)[C@@H]2CN(Cc3ccco3)C[C@@H]21,-12.5
13,O=C(N[C@@H]1CC[C@@H](n2ccnc2)[C@@H]1O)c1cc2c(s1)CCC2,-12.7
14,CN1CC(C(=O)NCc2ccc(Br)cc2F)CC1=O (stereo not given),9.01
15,CN(CCc1ccccc1)Cc1cc(C(=O)N2CCCC2(C)C)no1,-9.18
16,CN(Cc1ccoc1)C(=O)C1(Oc2ccc(Cl)cc2)CCNCC1,5.73
17,COCCOc1ccccc1C(=O)N1CCCC(c2cc(C)[nH]n2)C1 (stereo not given),-22.6
18,COCCn1ccc(NC(=O)CNC(=O)CC(C)(C)C)n1,17.3
19,COC(=O)N1CCCN(C(=O)c2cccc3cccnc23)CC1,8.33
20,CCC(CC)NC(=O)c1ccc2nnc(C3CCN(S(C)(=O)=O)C3)n2c1 (stereo not given),3.25
21,Cc1nc(C2CCCN(C(=O)CCCOc3cccc(F)c3)C2)no1 (stereo not given),9.91
22,Cn1nc(CN2CCCCC2)c2c1CN(C(=O)c1cccc(C#N)c1)C2,-2.21
23,CN1CCN(C(CNC(=O)CCn2cccn2)c2cccs2)CC1 (stereo not given),24.4
24,CCCSc1nn(CCN(C)C)c2nc3sc(C)c(CC)c3c(=O)n12,16.4
25,CCC1=N[C@@]2(CC[C@@H]3CN(Cc4ccccc4C)C[C@@H]32)C(=O)N1,8.4
26,CN(Cc1ccc(F)cc1F)CC(C)(CO)CO,-2.52
